ChEMBL document CHEMBL1131231, “New azole antifungals. 2. Synthesis and antifungal activity of heterocyclecarboxamide derivatives of 3-amino-2-aryl-1-azolyl-2-butanol” (1998)
Converted amounts (≈) assume the structure as drawn.

Columns and labels:
Format in all cases: functional
Candida albicans [1] = test: In vivo antifungal activity against murine candidosis model after peroral administration with 0.5 mg/kg at various time intervals. (percent protection for 100% mortality with untreated group); conditions: route oral
In short: (§1)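 Male mice, groups of 10, infected iv with 0.2 mL Candida albicans at (2–8) × 10⁷ cfu/mL. Oral suspension in 1% Tween + 0.2% carboxymethylcellulose in water, given 1, 4 and 24 h post-infection; vehicle controls and a fluconazole group at the same dose. Survival scored on days 1, 2, 3, 5, 7, 9, reported as % surviving on the day untreated, or fluconazole-treated, mortality reached 100%.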

Candida albicans [2] = test: In vivo antifungal activity against murine candidosis model after peroral administration with 0.5 mg/kg at various time intervals. (percent protection for 100% mortality with fluconazole-treated group.); conditions: route oral; in short: as §1
[3] = The compound was tested in vitro for antifungal activity against 10 yeasts.
In short: (§2)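 Agar dilution on Kimmig's agar with 0.5% glycerol; ATCC or clinical isolates, inocula at 10⁵ cfu/mL. Drugs from 800 μg/mL stock in 50% ethanol, 2-fold serial dilutions 80 to 0.03 μg/mL in plates. Incubated 25 °C, 48 h for yeasts, 120 h for filamentous fungi. Value is geometric mean of MICs (μg/mL); >80 taken as 160, ≤0.03 as 0.03.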

[4] = The compound was tested in vitro for antifungal activity against 6 filamentous fungi.; in short: as §2
Candida albicans [5] = test: In vivo antifungal activity against murine candidosis model after peroral administration with 1 mg/kg at various time intervals. (percent protection for 100% mortality with fluconazole-treated group.); conditions: route oral; in short: as §1
Candida albicans [6] = test: In vivo antifungal activity against murine candidosis model after peroral administration with 1 mg/kg at various time intervals. (percent protection for 100% mortality with untreated group); conditions: route oral; in short: as §1

| SMILES | Protection (Candida albicans [1]) [%] | Protection (Candida albicans [2]) [%] | MIC [3] [µg/mL] | MIC [4] [µg/mL] | Protection (Candida albicans [5]) [%] | Protection (Candida albicans [6]) [%] |
| --- | --- | --- | --- | --- | --- | --- |
| C[C@@H](NC(=O)c1nsc(-c2ccc(Cl)cc2)n1)[C@](O)(Cn1cncn1)c1ccc(F)cc1F | 80 | 10 | 1.4 (≈ 2.85 µM) | > 80 |  |  |
| CCC(C)n1ncn(-c2ccc(N3CCN(c4ccc(OC[C@@H]5CO[C@@](Cn6cncn6)(c6ccc(Cl)cc6Cl)O5)cc4)CC3)cc2)c1=O (some centres undefined) [ITRACONAZOLE] | 0 | 0 | 5.2 (≈ 7.37 µM) | 63 (≈ 89.3 µM) |  |  |
| C[C@@H](n1cnc2cc(-c3ccc(S(C)(=O)=O)cc3)sc2c1=O)[C@](O)(Cn1cncn1)c1ccc(F)cc1F |  |  | 2.3 (≈ 4.12 µM) | > 80 | 0 | 40 |
| C[C@@H](NC(=O)c1cnc(-c2ccc(Cl)cc2)s1)[C@](O)(Cn1cncn1)c1ccc(F)cc1F | 100 | 100 | 0.7 (≈ 1.43 µM) | 6.3 (≈ 12.9 µM) |  |  |
| Cc1c(C(=O)N[C@H](C)[C@](O)(Cn2cncn2)c2ccc(F)cc2F)cnn1-c1ccc(C(F)(F)F)cc1 |  |  | 1.7 (≈ 3.27 µM) | 13 (≈ 25 µM) | 80 | 100 |
| C[C@@H](NC(=O)c1cnn(-c2ccc(C(F)(F)F)cc2)c1C(F)(F)F)[C@](O)(Cn1cncn1)c1ccc(F)cc1F |  |  | 1.8 (≈ 3.13 µM) | 13 (≈ 22.6 µM) | 0 | 60 |
| Cc1cc2ncc(C(=O)N[C@H](C)[C@](O)(Cn3cncn3)c3ccc(F)cc3F)c(C)n2n1 |  |  | 70 (≈ 159 µM) | > 80 | 0 | 20 |
| Cc1nc(C)c(C(=O)N[C@H](C)[C@](O)(Cn2cncn2)c2ccc(F)cc2F)s1 | 0 | 0 | 19 (≈ 46.6 µM) | > 80 |  |  |
| Cc1nc(-c2ccc(Br)cc2)sc1C(=O)N[C@H](C)[C@](O)(Cn1cncn1)c1ccc(F)cc1F | 100 | 90 | 0.6 (≈ 1.09 µM) | 1.8 (≈ 3.28 µM) |  |  |
| Cc1nc(-c2ccc(C#N)cc2)sc1C(=O)N[C@H](C)[C@](O)(Cn1cncn1)c1ccccc1F | 100 | 60 | 1.5 (≈ 3.15 µM) | 5 (≈ 10.5 µM) |  |  |
| Cc1c(C(=O)N[C@H](C)[C@](O)(Cn2cncn2)c2ccc(F)cc2F)cnn1-c1cccc(C(F)(F)F)c1 |  |  | 4.6 (≈ 8.84 µM) | 20 (≈ 38.4 µM) | 0 | 100 |
| Cc1c(C(=O)N[C@H](C)[C@](O)(Cn2cncn2)c2ccc(F)cc2F)cnn1-c1ccc(OC(F)(F)F)cc1 |  |  | 2.6 (≈ 4.85 µM) | 5.6 (≈ 10.4 µM) | 80 | 100 |
| Cc1nc(-c2ccc(C(=N)NO)cc2)sc1C(=O)N[C@H](C)[C@](O)(Cn1cncn1)c1ccc(F)cc1F | 0 | 0 | 12 (≈ 22.7 µM) | 80 (≈ 152 µM) |  |  |
| C[C@@H](NC(=O)c1cnn(-c2ccc(Cl)cc2)c1N)[C@](O)(Cn1cncn1)c1ccc(F)cc1F |  |  | 2.7 (≈ 5.53 µM) | 45 (≈ 92.2 µM) | 0 | 80 |
| C[C@@H](NC(=O)c1cnn(-c2ccc(Cl)cc2)c1C(C)(C)C)[C@](O)(Cn1cncn1)c1ccc(F)cc1F |  |  | 4.6 (≈ 8.7 µM) | > 80 | 0 | 0 |
| Cc1nc(-c2ccc(C#N)cc2)sc1C(=O)N[C@H](C)[C@](O)(Cn1cncn1)c1ccc(Cl)cc1Cl | 100 | 100 | 0.4 (≈ 0.758 µM) | 5 (≈ 9.48 µM) |  |  |
| Cc1c(C(=O)N[C@H](C)[C@](O)(Cn2cncn2)c2ccc(F)cc2F)cnn1-c1ccc(Cl)cc1 |  |  | 1.8 (≈ 3.7 µM) | 16 (≈ 32.9 µM) | 60 | 80 |
| CSc1ccc(-c2cc3ncn([C@H](C)[C@](O)(Cn4cncn4)c4ccc(F)cc4F)c(=O)c3s2)cc1 |  |  | 5.5 (≈ 10.5 µM) | > 80 | 0 | 30 |
| C[C@@H](NC(=O)c1sc(-c2ccc(C(F)(F)F)cc2)nc1C(F)(F)F)[C@](O)(Cn1cncn1)c1ccc(F)cc1F | 90 | <20 | 1.6 (≈ 2.71 µM) | 17 (≈ 28.7 µM) |  |  |
| C[C@@H](NC(=O)c1cnn(-c2ccc(Cl)cc2)c1C1CC1)[C@](O)(Cn1cncn1)c1ccc(F)cc1F |  |  | 1.8 (≈ 3.51 µM) | > 80 | 0 | 100 |
| Cc1c(C(=O)N[C@H](C)[C@](O)(Cn2cncn2)c2ccc(F)cc2F)cnn1-c1ccccc1Cl |  |  | 11 (≈ 22.6 µM) | > 80 | 0 | 0 |
